Compounds with a hit are over-represented: about 1.9% of the library has one in this group of screens.
Xi reactivation: reactivates the inactive X chromosome in mouse fibroblasts | 360,000 compounds, 0.055% hits | XiGFP mouse fibroblasts, % GFP-positive cells imaging, 3 d; cells co-treated with 5-aza-dC sensitizer; scaled so ellipticine positive control = 100% | AID 743238 | activation, % at 7.58 µM;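 active = mean normalized replicate activation at least 10% and every replicate at or above 10%; inconclusive = only one of the two criteria met; inactive = mean below 10% and not all replicates reach 10%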;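 also: 0% = median of on-plate neutral control wells and 100% = ellipticine 6 µM median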
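Material: XiGFP fibroblasts, SV40-immortalized. Buffer or medium: DMEM plus 5-aza-dC sensitizer. Compound: single concentration per compound, delivered by pin transfer. Times: 3 days compound exposure. Controls: ellipticine 6 µM.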
Rpn11 block: inhibitors of human proteasome Rpn11; O00487; inhibition, % at 20 µM; AID 588493; 360,000 compounds, 0.59% hits; human 26S proteasome, Ub4-pepOG fluorescence polarization; 20S core pre-blocked with epoxomicin;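 active = inhibition at 20 µM, scaled to each plate's controls, above about 33%, limit read from the data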
Rin1-Abl PPI inh: blocks binding of human Rin1 to Abl; inhibition, % at 7.35 µM; TR-FRET Rin1/Abl binding, biochemical; AID 588664; 360,000 compounds, 0.4% hits; P00519+Q13671; in the data active = inhibition above about 5%, passing the limit was not always enough
ABHD5-PLIN5 inh: inhibitors of human ABHD5-perilipin-5 interaction. 360,000 compounds, 0.78% hits. AID 602281. Split G. princeps luciferase complementation, luminescence, 4 h. inhibition, % at 4 µM;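 active = inhibition above the mean inhibition across every tested compound plus 3 SD, cut at about 22% in these data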;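 also: 0% = DMSO only wells and the 100% control is not disclosed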
NadD block: blocks S. aureus nicotinate mononucleotide adenylyltransferase; purified NadD enzyme, colorimetric absorbance read-out; 360,000 compounds, 0.78% hits; inhibition, % at 20 µM; in the data active = inhibition above about 26%
Numbers without * were called inactive; ? = inconclusive; / = no result shown.

SMILES | Xi reactivation | Rpn11 block | Rin1-Abl PPI inh | ABHD5-PLIN5 inh | NadD block
Cc1ccc(S(=O)(=O)N[C@@H]2C=C[C@H](CC(=O)NCCN3CCCCC3)O[C@H]2CO)cc1 | 0 | / | / | / | /
COc1ccc(Cn2c(N)c(C#N)c3nc4ccccc4nc32)cc1 | / | 33 | 1 | -12 | -2
COc1ccc2c3c(n(C)c2c1)[C@H](CO)N(C(=O)CN1CCOCC1)CC31CN(Cc2ccncc2)C1 | 0 | / | / | / | /
Cc1ccc(C)n1Cc1ccc(C(=O)O)cc1 | / | 29 | 15* | 2 | 3
O=C(c1nnsc1S(=O)c1ccc(Cl)cc1)N1CCOCC1 (stereo not drawn) | 0 | -3 | -2 | 73* | 3
O=C(COc1cccnc1[N+](=O)[O-])N1N=C(c2ccc(Cl)cc2)CC1c1ccco1 (stereo not drawn) | 0 | -8 | -1 | 5 | 6
CC1CCN(Cc2c(C(=O)N/N=C/c3cc(Br)ccc3O)nnn2-c2nonc2N)CC1 | 0 | 4 | -1 | -1 | 33*
Cc1c(/C=C2\SC(=O)N(CC(=O)Nc3ccc4c(c3)OCO4)C2=O)c2ccccc2n1C | / | 9 | 0 | 1 | 22
COc1ccc(Br)cc1C(=O)Nc1ccc(NC(=O)c2ccco2)cc1 | / | 6 | -1 | 4 | 7
NC(=S)N/N=C/c1coc2cc(Br)ccc2c1=O | 0 | 42* | 2 | -3 | 10
CC(C)CC#Cc1ccc([C@@H]2[C@@H](CO)N3C(=O)CN(C(=O)c4ccc5c(c4)OCO5)C[C@H]23)cc1 | 0 | / | / | / | /
O=[N+]([O-])c1ccc(Cl)c2c1C1C=CCC1C(c1ccccn1)N2 (stereo not drawn) | 0 | -18 | -3 | 6 | 41*
CCOc1cccc(C(=O)Nc2nc(-c3ccc(S(=O)(=O)N4CCOCC4)cc3)cs2)c1 | / | 2 | -3 | -3 | 15
COc1ccc(/C=C(\NC(=O)/C=C/c2ccco2)C(=O)NCCc2nc3ccccc3[nH]2)cc1 | 0 | 8 | -1 | 23* | 8
CCOc1ccc2nc3cc(N=Nc4ccc(N)nc4N)ccc3c(N)c2c1 | / | -32 | -2 | -8 | 32*
O=C1N[C@@H](c2ccccc2)COCc2cnnn2CC[C@@H]1Cc1ccc(C(F)(F)F)cc1 | 0 | / | / | / | /
COc1ccc2c3c(n(C)c2c1)[C@@H](CO)N(C)CC31CN(C(=O)c2ccccc2F)C1 | 0 | / | / | / | /
CN1/C(=C/C=C(C#N)C#N)C(C)(C)c2ccccc21 | 25* | 8 | 2 | 7 | -3
CC(=O)Nc1cc(NC(C)=O)cc(C(=O)OCC(=O)c2ccc3c(c2)NC(=O)CO3)c1 | 0 | 6 | 0 | 9 | 5
O=C(C[C@H]1C=C[C@H](NC(=O)Nc2cc(F)ccc2F)[C@@H](CO)O1)NCCCN1CCOCC1 | 0 | / | / | / | /
COc1ccccc1-c1nc(S(=O)(=O)c2ccccc2)c(N2CCOCC2)o1 | 0 | -1 | -6 | 22* | 0
O=c1c2ccccc2sn1-c1cc(S(=O)(=O)N2CCOCC2)ccc1N1CCOCC1 | / | -5 | 2 | 97* | 9
C[C@@H]1CN([C@@H](C)CO)C(=O)c2cc(NC(=O)Nc3ccc(C(F)(F)F)cc3)ccc2O[C@@H](C)CCCCO[C@H]1CN(C)C(=O)Nc1cccc2ccccc12 | -1 | / | / | / | /
CCC(=O)NC(c1cccs1)c1ccc2cccnc2c1O (stereo not drawn) | 0 | 13 | 9.8* | 3 | 9
Cc1ccc(NCc2nnc(SCC(=O)NNC(=O)Cc3ccccc3)n2C)cc1 | 21* | 2 | -4 | 7 | 1
SMILES | Xi reactivation | Rpn11 block | Rin1-Abl PPI inh | ABHD5-PLIN5 inh | NadD block
COc1ccc(/C=C2/SC(=S)N(c3ccc(S(=O)(=O)Nc4nccs4)cc3)C2=O)cc1 | 0 | 34 | 0 | -15 | 56*
O=C1NC(=S)N/C1=C\c1ccccc1OCc1ccc(C(=O)O)cc1 | 0 | 2 | 0 | 4 | -3
CC(=O)OC(C)C1C2=C(C(=O)CC1(C)O)C(=O)c1c(ccc(-c3ccc4c(c3O)C(=O)C3=C(C4=O)C(C(C)OC(C)=O)C(C)(O)CC3=O)c1O)C2=O (stereo not drawn) | 0 | 0 | 1 | -10 | 45*
Cc1ccc(S(=O)(=O)N[C@H]2CC[C@H](CCNC(=O)c3ccccc3F)O[C@H]2CO)cc1 | 0 | / | / | / | /
O=[N+]([O-])c1c(NCCCO)cc(Sc2nc3ccccc3s2)c2nonc12 | / | -3 | -1 | 58* | 9
COc1ccc(C#Cc2ccc3c(c2)[C@@H]2[C@@H](CCN2C(=O)C2CCCC2)[C@H](CO)N3)cc1 | 0 | / | / | / | /
COc1cccc(NC(=O)C[C@H]2CC[C@H]3[C@@H](COc4ccc(NC(=O)C5CCC5)cc4C(=O)N3C)O2)c1 | 0 | / | / | / | /
CC(=O)C1=C(O)C(=O)N(c2ccc(O)cc2)C1c1cccc([N+](=O)[O-])c1 (stereo not drawn) | 0 | 3 | 0 | 1 | -1
COc1ccc(NC(=O)c2c(-c3ccccc3Cl)noc2C)c(OC)c1 | / | 0 | 0 | 6 | -6
N#CC1=C(N)SC(N)=C(C#N)C1c1ccc([N+](=O)[O-])cc1 | 0 | 57* | -6 | -9 | 7
O=C1C(NS(=O)(=O)c2cccs2)=C(N2CCN(c3cccc(Cl)c3)CC2)C(=O)c2ccccc21 | / | -13 | -5 | -15 | 30*
COc1ccc(S(=O)(=O)Nc2cccc3c2O[C@H](CN(C)S(=O)(=O)c2ccc(Cl)cc2)[C@H](C)CN([C@@H](C)CO)C3=O)cc1 | 0 | / | / | / | /
Cc1cccc(/C=C/C(=O)c2cc(Br)ccc(=O)c2O)c1 | / | 14 | -1 | 23* | 30
CC(C)C[C@@H](CN1CCC[C@H]1CN1C(=O)C(=O)NC[C@@H]1Cc1ccc(O)cc1)N1C[C@H](Cc2ccccc2)N(CC2CCCCC2)C(=O)C1=O | 7 | / | / | 17 | 28
Cc1nn(-c2ccccc2)c(Cl)c1/C=C1\SC(=S)N(CCCCCC(=O)O)C1=O | 0 | 2 | -3 | -1 | 3
Cc1c(C(=O)Nc2nc(-c3ccccn3)cs2)oc2ccccc12 | / | 42* | 1 | 2 | 29
Cc1nc2ccc(NC(=O)c3cc([N+](=O)[O-])cc([N+](=O)[O-])c3Cl)cc2s1 | 0 | -5 | 1 | 56* | 34*
O=C(Cc1ccncc1)NCC[C@H]1CC[C@H](NC(=O)Nc2ccc(F)cc2)[C@@H](CO)O1 | 1 | / | / | / | /
COc1ccc(-c2nc3cc(C)ccn3c2NCC2CCCO2)cc1OC (stereo not drawn) | / | -1 | -5 | -12 | 2
O=C(O)c1ccc(N2C(=O)/C(=C/c3ccc(-c4ccc([N+](=O)[O-])cc4)o3)C=C2c2ccccc2)cc1 | / | 78* | 2 | 6 | 56*
C[C@@H]1CN([C@@H](C)CO)C(=O)c2cc(NC(=O)Nc3ccccc3)ccc2O[C@@H]1CN(C)C(=O)Nc1ccc2c(c1)OCO2 | 0 | / | / | / | /
Oc1ccc(-c2nc3ccc4ccccc4c3c3c2CCC3)cc1O | 0 | 0 | 2 | 2 | 39*
COC(=O)c1ccc(=O)c2nc3/c(=C/O)c(O)cc(=O)c3[nH]c12 | / | 27 | 38* | 3 | -7
O=c1c(N=Nc2ccc(O)cc2)c(-c2ccccc2)[nH]n1-c1ccc([N+](=O)[O-])cc1 | 0 | 5 | -4 | -1 | 40*
C[C@H](NC(=O)[C@@H]1Cc2ccccc2CN1C(=O)OC(C)(C)C)C(=O)NCc1ccco1 | 0 | 1 | -1 | 22* | 11

From PubChem
